Active and inactive are the calls of the source. The rule behind the calls is not given here.
How the values were obtained:
[1] = target: T1, Toll-like receptor 8 (Homo sapiens) (UniProt Q9NR97); test: Inhibition of human TLR8 expressed in HEK293 cells assessed as reduction in R848-induced NFkappaB production at 0.5 uM incubated for 16 hrs by quanti-blue SEAP assay; type: cell-based
T1 sequence (whole entry): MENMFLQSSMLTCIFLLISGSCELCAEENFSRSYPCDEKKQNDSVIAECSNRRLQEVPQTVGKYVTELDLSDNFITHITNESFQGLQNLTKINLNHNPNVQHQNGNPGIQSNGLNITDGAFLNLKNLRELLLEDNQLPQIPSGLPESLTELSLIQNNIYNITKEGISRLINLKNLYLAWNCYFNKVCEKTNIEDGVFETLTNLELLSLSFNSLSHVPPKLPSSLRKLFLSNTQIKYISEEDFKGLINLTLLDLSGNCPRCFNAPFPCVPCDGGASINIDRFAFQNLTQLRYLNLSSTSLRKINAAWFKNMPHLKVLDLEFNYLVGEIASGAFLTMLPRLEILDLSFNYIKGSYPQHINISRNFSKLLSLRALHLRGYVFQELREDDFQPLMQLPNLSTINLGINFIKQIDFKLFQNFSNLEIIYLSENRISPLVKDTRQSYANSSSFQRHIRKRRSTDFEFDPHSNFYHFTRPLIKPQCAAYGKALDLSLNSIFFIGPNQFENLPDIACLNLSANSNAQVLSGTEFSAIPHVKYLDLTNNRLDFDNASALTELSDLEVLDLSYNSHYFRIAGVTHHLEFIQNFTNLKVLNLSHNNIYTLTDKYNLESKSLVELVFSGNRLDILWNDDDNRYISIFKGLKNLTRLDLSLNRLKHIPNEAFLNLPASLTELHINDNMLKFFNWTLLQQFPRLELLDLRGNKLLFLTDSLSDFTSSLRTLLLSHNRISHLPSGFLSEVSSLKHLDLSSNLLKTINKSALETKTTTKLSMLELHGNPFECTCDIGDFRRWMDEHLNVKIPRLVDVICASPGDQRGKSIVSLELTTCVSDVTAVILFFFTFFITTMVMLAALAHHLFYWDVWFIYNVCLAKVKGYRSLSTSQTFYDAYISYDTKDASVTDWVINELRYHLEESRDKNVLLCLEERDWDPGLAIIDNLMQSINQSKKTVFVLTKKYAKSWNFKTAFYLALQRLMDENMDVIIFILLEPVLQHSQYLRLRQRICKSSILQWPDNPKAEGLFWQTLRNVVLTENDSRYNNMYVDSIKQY

[2] = target: T2, Toll-like receptor 7 (Homo sapiens) (UniProt Q9NYK1); test: Inhibition of human TLR7 expressed in HEK293 cells assessed as reduction in resiquimod-induced NFkappaB production at 0.5 uM incubated for 16 hrs by quanti-blue SEAP assay; type: cell-based
T2 sequence (whole entry): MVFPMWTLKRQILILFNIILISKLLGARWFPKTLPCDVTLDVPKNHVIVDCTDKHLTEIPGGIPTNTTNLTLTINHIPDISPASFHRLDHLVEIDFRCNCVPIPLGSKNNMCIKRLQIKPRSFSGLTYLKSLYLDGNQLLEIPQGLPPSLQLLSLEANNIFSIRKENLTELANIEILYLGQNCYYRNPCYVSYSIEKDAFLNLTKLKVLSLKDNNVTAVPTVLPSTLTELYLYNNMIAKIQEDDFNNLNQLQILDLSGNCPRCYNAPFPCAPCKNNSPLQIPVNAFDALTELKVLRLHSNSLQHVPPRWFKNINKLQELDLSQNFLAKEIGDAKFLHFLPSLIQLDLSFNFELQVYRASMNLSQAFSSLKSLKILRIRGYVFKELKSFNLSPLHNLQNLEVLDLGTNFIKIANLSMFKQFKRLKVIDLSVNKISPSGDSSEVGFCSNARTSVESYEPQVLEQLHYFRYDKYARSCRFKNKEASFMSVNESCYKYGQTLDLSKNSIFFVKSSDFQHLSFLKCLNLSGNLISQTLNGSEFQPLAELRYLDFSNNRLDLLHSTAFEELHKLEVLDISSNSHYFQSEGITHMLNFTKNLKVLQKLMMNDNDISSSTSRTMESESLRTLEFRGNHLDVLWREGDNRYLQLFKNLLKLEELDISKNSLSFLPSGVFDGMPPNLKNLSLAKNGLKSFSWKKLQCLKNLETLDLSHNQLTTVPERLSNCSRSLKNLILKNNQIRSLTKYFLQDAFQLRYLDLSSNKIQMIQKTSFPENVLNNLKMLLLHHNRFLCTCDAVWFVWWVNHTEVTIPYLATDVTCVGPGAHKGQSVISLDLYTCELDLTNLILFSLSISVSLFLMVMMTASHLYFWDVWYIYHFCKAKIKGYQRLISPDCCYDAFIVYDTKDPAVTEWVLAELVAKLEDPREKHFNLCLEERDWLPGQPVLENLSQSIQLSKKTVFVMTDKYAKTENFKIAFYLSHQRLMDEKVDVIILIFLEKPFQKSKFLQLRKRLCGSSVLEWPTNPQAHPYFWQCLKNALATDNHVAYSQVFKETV
Summary of the method: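 Selectivity panel in stably transfected HEK 293-Blue cells, each overexpressing one human TLR with an inducible SEAP reporter. Agonists: Pam3CSK4 (TLR1/2), Pam2CSK4 (TLR2/6), poly(I:C) (TLR3), LPS (TLR4), R848 (TLR7/8), ODN 2006 (TLR9). Cells were exposed to compound for 16 h. Activity = (raw − untreated)/(ligand + solvent − untreated), with ligand + solvent set as 100%.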

[3] = target: Toll-like receptor 7 (Mus musculus) (UniProt P58681); test: Inhibition of endogenous mouse TLR7 in mouse RAW264.7 cells assessed as resiquimod-induced NO production at 1.25 uM incubated for 18 to 24 hrs
Toll-like receptor 7 (Mus musculus), sequence (P58681 whole entry, looked up): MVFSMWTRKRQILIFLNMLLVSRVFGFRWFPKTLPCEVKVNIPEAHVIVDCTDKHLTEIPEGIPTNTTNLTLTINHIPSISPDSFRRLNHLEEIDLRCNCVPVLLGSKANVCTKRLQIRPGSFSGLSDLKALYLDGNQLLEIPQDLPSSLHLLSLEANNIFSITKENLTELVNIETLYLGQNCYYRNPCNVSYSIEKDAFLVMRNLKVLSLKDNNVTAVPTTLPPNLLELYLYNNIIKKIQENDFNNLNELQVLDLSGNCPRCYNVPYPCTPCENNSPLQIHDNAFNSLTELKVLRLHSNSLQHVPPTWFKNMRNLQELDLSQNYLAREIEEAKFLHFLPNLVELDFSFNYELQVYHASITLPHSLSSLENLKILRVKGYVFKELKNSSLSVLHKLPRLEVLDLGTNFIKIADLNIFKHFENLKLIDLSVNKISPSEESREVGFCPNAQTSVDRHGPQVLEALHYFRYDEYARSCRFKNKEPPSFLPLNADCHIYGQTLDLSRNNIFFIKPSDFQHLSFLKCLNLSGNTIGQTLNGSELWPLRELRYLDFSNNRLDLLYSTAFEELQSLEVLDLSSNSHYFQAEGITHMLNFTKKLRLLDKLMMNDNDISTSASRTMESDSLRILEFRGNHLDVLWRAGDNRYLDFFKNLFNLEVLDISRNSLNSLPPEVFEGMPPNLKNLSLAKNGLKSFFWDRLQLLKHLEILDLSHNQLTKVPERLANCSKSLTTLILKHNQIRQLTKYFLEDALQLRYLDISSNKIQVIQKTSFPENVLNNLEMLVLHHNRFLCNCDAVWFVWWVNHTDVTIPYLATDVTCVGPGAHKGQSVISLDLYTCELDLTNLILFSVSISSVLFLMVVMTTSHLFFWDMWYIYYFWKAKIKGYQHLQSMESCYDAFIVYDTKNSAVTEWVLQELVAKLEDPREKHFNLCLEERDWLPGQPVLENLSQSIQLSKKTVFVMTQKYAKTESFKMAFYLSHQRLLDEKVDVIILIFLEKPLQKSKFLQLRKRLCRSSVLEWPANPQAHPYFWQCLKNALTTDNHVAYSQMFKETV

THP-1 [4] = test: Inhibition of IFN mediated immune response in human THP1 cells assessed as inhibition of 3p-hpRNA-induced RIG1 signalling pathway at 5 to 20 uM incubated for 16 hrs by luciferase assay; type: functional, cell-based
Summary of the method: (§1)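 THP1-Dual monocytes carrying Lucia luciferase and SEAP reporters were stimulated with 3p-hpRNA (RIG-I agonist) or Y-form dsDNA G3-YSD (cGAS agonist), with or without compound. Secreted Lucia luciferase luminescence was measured as the type I IFN read-out. Mean ± s.d., n = 3 independent experiments.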

HEK293 = test: Cytotoxicity against human HEK293 cells transfected with human TLR8 assessed as reduction in cell viability up to 5 uM incubated for 16 hrs by WST-1 assay; type: cell-based; conditions: hek293, 16 h
THP-1 [5] = test: Cytotoxicity against human THP1 cells transfected with human TLR7/8 assessed as reduction in cell viability at 100 uM incubated for 16 hrs by WST-1 assay; type: cell-based; conditions: thp-1, 16 h
THP-1 [6] = test: Inhibition of IFN mediated immune response in human THP1 cells assessed as inhibition of 3p-hpRNA-induced RIG1 signalling pathway at 20 uM incubated for 16 hrs by luciferase assay; type: functional, cell-based; summary of the method: as §1
THP-1 [7] = test: Inhibition of IFN mediated immune response in human THP1 cells assessed as inhibition of G3-YSD-induced cGAS signalling pathway at 20 uM incubated for 16 hrs by luciferase assay; type: functional, cell-based; summary of the method: as §1

O=C(Nc1ccc(Oc2cc(C(F)(F)F)cc(C(F)(F)F)c2)cc1)c1c(F)cccc1I
inhibition [1]: inactive | inhibition [2]: inactive | inhibition [3]: inactive

O=C(Nc1ccc(Oc2cncc(C(F)(F)F)c2)cc1)c1c(F)cccc1Cl
inhibition [1]: inactive | inhibition [2]: inactive | inhibition (THP-1 [4]): Active

O=C(Nc1ccc(Oc2cc(C(F)(F)F)cc(C(F)(F)F)c2)cc1)c1c(F)cccc1Cl
Activity (HEK293): Non-Toxic

O=[N+]([O-])c1c(I)cccc1Oc1ccc(-c2nnco2)cc1
Activity (THP-1 [5]): Toxic | inhibition (THP-1 [6]): Active | inhibition (THP-1 [7]): Active

From ChEMBL document CHEMBL4354819, “Discovery of Novel Small Molecule Dual Inhibitors Targeting Toll-Like Receptors 7 and 8” (J Med Chem, 2019)
